Measured values published in ChEMBL document CHEMBL1129793, “Quantitative structure-activity relationships for the in vitro antimycobacterial activity of pyrazinoic acid esters” (J Med Chem, 1996).

System: not listed separately
Test: Partition coefficient (logP)
Type: physicochemical
Conditions: octanol/water

SMILES	logP
CCCCOC(=O)c1cnc(Cl)cn1	2.21
CCCCCCCCCC(C)(C)OC(=O)c1cnc(Cl)cn1	6.01
CCCCCCC(C)(CCCCCC)OC(=O)c1cnc(Cl)cn1	7.08
CCCCCCCCCOC(=O)c1cnc(C)cn1	4.46
CCCCCCC(CCCCCC)OC(=O)c1cnc(Cl)cn1	7.04
CCCCCCCOC(=O)c1cnc(Cl)cn1	3.87
CCCCCC(C)(CCCCC)OC(=O)c1cnc(Cl)cn1	5.82
CCCCCCCCCCOC(=O)c1cnc(Cl)cn1	5.48
CCCCCCC(C)(CCCC)OC(=O)c1cnc(Cl)cn1 (configuration not stated)	5.93

System: Mycobacterium avium
Test: In vitro activity against Mycobacterium avium (MAC-101).
Type: functional
Conditions: not given
Outline: (§1)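 Broth macrodilution MIC. Cultures were grown in modified Middlebrook 7H10 broth (agar and malachite green omitted) with 10% OADC and 0.05% Tween 80, shaken at 37 °C for 3 days, then diluted in 7H10 broth to 1 Klett unit/mL. Test agents were dissolved in water or DMSO and filter-sterilised, then serially diluted 2-fold in 7H10 broth at pH 5.8. Tubes were shaken at 37 °C for 7–10 days, with a drug-free control. MIC was the lowest concentration with no visible turbidity, expressed in mmol/L.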

SMILES	Log 1/MMIC
CCCCOC(=O)c1cnc(Cl)cn1	0.526
CCCCCCCCCC(C)(C)OC(=O)c1cnc(Cl)cn1	0.106
CCCCCCC(C)(CCCCCC)OC(=O)c1cnc(Cl)cn1	0.744
CCCCCCCCCOC(=O)c1cnc(C)cn1	0.616
CCCCCCC(CCCCCC)OC(=O)c1cnc(Cl)cn1	1.329
CCCCCCCOC(=O)c1cnc(Cl)cn1	1.506
CCCCCC(C)(CCCCC)OC(=O)c1cnc(Cl)cn1	0.708
CCCCCCCCCCOC(=O)c1cnc(Cl)cn1	0.97
CCCCCCC(C)(CCCC)OC(=O)c1cnc(Cl)cn1 (configuration not stated)	0.106

System: not listed separately
Test: T1/2 in equine serum
Type: ADME, organism-based, Equus caballus
Conditions: horse
Outline: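 Ester from a 1 mg/mL stock was mixed with 5% aqueous equine serum in 0.01 M KH2PO4, pH 7.2. Remaining ester was measured by isocratic reverse-phase HPLC (80% acetonitrile/20% 0.1 M sodium acetate, pH 5.0), with UV detection at 265 nm against a standard curve. Half-life is the time to 50% conversion to the acid.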

SMILES	half-life [h]
CCCCOC(=O)c1cnc(Cl)cn1	0.0917
CCCCCCCCCC(C)(C)OC(=O)c1cnc(Cl)cn1	15
CCCCCCC(C)(CCCCCC)OC(=O)c1cnc(Cl)cn1	18
CCCCCCCCCOC(=O)c1cnc(C)cn1	0.0167
CCCCCCC(CCCCCC)OC(=O)c1cnc(Cl)cn1	1
CCCCCCCOC(=O)c1cnc(Cl)cn1	0.0533
CCCCCC(C)(CCCCC)OC(=O)c1cnc(Cl)cn1	6
CCCCCCCCCCOC(=O)c1cnc(Cl)cn1	0.0317
CCCCCCC(C)(CCCC)OC(=O)c1cnc(Cl)cn1 (configuration not stated)	10.8

System: Mycobacterium tuberculosis
Test: In vitro activity against Mycobacterium tuberculosis (ATCC 27294)
Type: functional
Conditions: not given
Outline: as §1

SMILES	Log 1/MMIC
CCCCOC(=O)c1cnc(Cl)cn1	2.934
CCCCCCCCCC(C)(C)OC(=O)c1cnc(Cl)cn1	1.611
CCCCCCC(C)(CCCCCC)OC(=O)c1cnc(Cl)cn1	3.152
CCCCCCCCCOC(=O)c1cnc(C)cn1	2.422
CCCCCCC(CCCCCC)OC(=O)c1cnc(Cl)cn1	3.135
CCCCCCCOC(=O)c1cnc(Cl)cn1	3.631

System: Mycobacterium avium
Test: In vitro activity against Mycobacterium avium (ATCC 49601).
Type: functional
Conditions: not given
Outline: as §1

SMILES	Log 1/MMIC
CCCCOC(=O)c1cnc(Cl)cn1	0.225
CCCCCCCCCC(C)(C)OC(=O)c1cnc(Cl)cn1	0.106
CCCCCCC(C)(CCCCCC)OC(=O)c1cnc(Cl)cn1	1.346
CCCCCCCCCOC(=O)c1cnc(C)cn1	0.917
CCCCCCC(CCCCCC)OC(=O)c1cnc(Cl)cn1	0.726
CCCCCCCOC(=O)c1cnc(Cl)cn1	1.205
CCCCCC(C)(CCCCC)OC(=O)c1cnc(Cl)cn1	0.708
CCCCCCCCCCOC(=O)c1cnc(Cl)cn1	1.271
CCCCCCC(C)(CCCC)OC(=O)c1cnc(Cl)cn1 (configuration not stated)	0.106

System: Mycobacterium tuberculosis
Test: In vitro activity against Mycobacterium tuberculosis (ATCC 35801)
Type: functional
Conditions: not given
Outline: as §1

SMILES	Log 1/MMIC
CCCCOC(=O)c1cnc(Cl)cn1	3.633
CCCCCCCCCC(C)(C)OC(=O)c1cnc(Cl)cn1	2.514
CCCCCCC(C)(CCCCCC)OC(=O)c1cnc(Cl)cn1	2.851
CCCCCCCCCOC(=O)c1cnc(C)cn1	2.422
CCCCCCCCCCOC(=O)c1cnc(Cl)cn1	3.077
CCCCCCC(C)(CCCC)OC(=O)c1cnc(Cl)cn1 (configuration not stated)	1.611

System: Mycobacterium tuberculosis
Test: In vitro activity against Mycobacterium tuberculosis (ATCC 35828)
Type: functional
Conditions: not given
Outline: as §1

SMILES	Log 1/MMIC
CCCCOC(=O)c1cnc(Cl)cn1	2.633
CCCCCCCCCC(C)(C)OC(=O)c1cnc(Cl)cn1	1.31
CCCCCCC(C)(CCCCCC)OC(=O)c1cnc(Cl)cn1	2.851
CCCCCC(C)(CCCCC)OC(=O)c1cnc(Cl)cn1	1.31
CCCCCCC(C)(CCCC)OC(=O)c1cnc(Cl)cn1 (configuration not stated)	1.31

System: Mycobacterium kansasii
Test: in vitro activity against Mycobacterium kansasii (SWK).
Type: functional
Conditions: not given
Outline: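 M. kansasii clinical isolate SWK was grown 3 days at 37 °C with shaking in modified Middlebrook 7H10 broth with 10% OADC and 0.05% Tween 80, then diluted. It was tested in serial 2-fold dilutions in 7H10 broth at pH 5.8, shaken at 37 °C for 7–10 days, with a drug-free control. MIC was the lowest concentration giving no visible turbidity, expressed in mmol/L.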

SMILES	Log 1/MMIC
CCCCOC(=O)c1cnc(Cl)cn1	2.33
CCCCCCCCCC(C)(C)OC(=O)c1cnc(Cl)cn1	2.815
CCCCCCC(C)(CCCCCC)OC(=O)c1cnc(Cl)cn1	2.249
CCCCCCCCCOC(=O)c1cnc(C)cn1	2.121
CCCCCCC(CCCCCC)OC(=O)c1cnc(Cl)cn1	2.834
CCCCCCCOC(=O)c1cnc(Cl)cn1	3.932
CCCCCC(C)(CCCCC)OC(=O)c1cnc(Cl)cn1	1.611
CCCCCCCCCCOC(=O)c1cnc(Cl)cn1	2.776
CCCCCCC(C)(CCCC)OC(=O)c1cnc(Cl)cn1 (configuration not stated)	1.912
